{
  "source": "paper PMC8792325",
  "about": "(Bioorganic & medicinal chemistry letters, 2021)",
  "key": {"[1]": {"system": "HBV replication in HepDES19 cells", "experiment": "Mapping of the HBV replication step inhibited, in HepDES19 cells", "format": "cell-based, Hepatitis B virus", "settings": "HepDES19, 6 days, ETV 1 μM, Bay 41–4109 2 μM; for encapsidated pgRNA / capsids: ENAN-34017 5 μM, 61 5 μM; for encapsidated pgRNA: Northern blot; for capsids: particle gel assay; for intracellular core protein level: Western blot", "procedure,_shortened": "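HepDES19 cells were kept with tetracycline to block pgRNA transcription (negative control) or without it to induce pgRNA and HBV DNA replication. From 24 h after tet removal, cells got DMSO, test compound (5 μM) or a type II CpAM reference (5 μM) for 6 days. Intracellular core protein was detected by Western blot with an antibody to Cp C-terminal 14 residues; β-actin was the loading control.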"}, "HBV replication [2]": {"system": "HBV replication", "settings": "human hepatoma cell line HepDES19; cited from earlier work"}, "[3]": {"experiment": "Metabolic stability in mouse liver microsomes", "format": "in vitro ADME", "settings": "Half-life T1/2, mouse liver microsomes"}, "HBV replication [4]": {"system": "HBV replication", "settings": "immortalized mouse hepatocyte line AML12HBV10; cited from earlier work"}, "HBV replication [5]": {"system": "HBV replication", "experiment": "Anti-HBV activity, dot blot hybridization assay in AML12HBV10 cells", "format": "cell-based, Hepatitis B virus"}, "[6]": {"experiment": "Mouse PK study, IV and PO", "design": "species or system mice", "settings": "in vivo, 3 mg/kg"}, "[7]": {"system": "CYP enzymes (one unnamed isoform of a panel of 9)", "experiment": "in vitro", "format": "in vitro ADME"}, "CYP enzymes": {"system": "CYP enzymes", "experiment": "in vitro", "format": "in vitro ADME", "settings": "human, 10 μM"}},
  "data": [
    {"compound": "COC(=O)C1=C(C)NC(c2ncc(F)cc2F)=N[C@H]1c1ccc(F)cc1Cl", "note": "[Bay 41–4109]", "values": [
      {"measurement": "encapsidated pgRNA", "setting": "[1]", "value": "prevented"},
      {"measurement": "capsids", "setting": "[1]", "value": "completely abolished capsid formation"},
      {"measurement": "intracellular core protein level", "setting": "[1]", "value": "induced the degradation of core protein"}
    ]},
    {"compound": "O=C(Nc1ccc(F)c(Cl)c1)c1cccc2c1OCCO2", "note": "[Compound 10]", "values": [
      {"measurement": "EC50 in HepDES19", "setting": "HBV replication [2]", "value": "sub-micromolar"},
      {"measurement": "half-life", "setting": "[3]", "value": "< 10", "unit": "min"},
      {"measurement": "EC50 in AML12HBV10", "setting": "HBV replication [4]", "value": "sub-micromolar"}
    ]},
    {"compound": "O=C(Nc1ccc(N2CCOCC2)c(Cl)c1)c1cccc2c1OCCO2", "note": "[Compound 17]", "values": [
      {"measurement": "anti-HBV activity (in words)", "setting": "HBV replication [5]", "value": "loss of anti-HBV activity"}
    ]},
    {"compound": "O=C(Nc1ccc(O)c(Cl)c1)c1cccc2c1OCCO2", "note": "[Compound 20]", "values": [
      {"measurement": "anti-HBV activity (in words)", "setting": "HBV replication [5]", "value": "not active"}
    ]},
    {"compound": "O=C(NC1CC(F)(F)C1)c1cccc2c1OCCO2", "note": "[Compound 21]", "values": [
      {"measurement": "anti-HBV activity (in words)", "setting": "HBV replication [5]", "value": "lost activity"}
    ]},
    {"compound": "O=C(Nc1cc(F)c(F)c(F)c1)c1cccc2c1OCCO2", "note": "[Compound 29]", "values": [
      {"measurement": "anti-HBV activity (in words)", "setting": "HBV replication [5]", "value": "submicromolar"}
    ]},
    {"compound": "O=C(Nc1ccc(F)c(Cl)c1)c1cccc2c1OCCC2", "note": "[Compound 33]", "values": [
      {"measurement": "activity loss compared to 10", "setting": "HBV replication [5]", "value": "about 4 fold"}
    ]},
    {"compound": "O=C(Nc1ccc(F)c(Cl)c1)c1cccc2nccnc12", "note": "[Compound 34]", "values": [
      {"measurement": "activity loss compared to 10", "setting": "HBV replication [5]", "value": "> 10", "unit": "fold"}
    ]},
    {"compound": "O=C(Nc1ccc(F)c(Cl)c1)c1cccc2c1OC(F)(F)O2", "note": "[Compound 37]", "values": [
      {"measurement": "potency increase compared to 10", "setting": "HBV replication [5]", "value": 2, "unit": "fold"}
    ]},
    {"compound": "O=C1CCN(C(=O)Nc2ccc(F)c(Cl)c2)C2CCCCC12", "note": "(stereo not drawn) [Compound 61, cis-N-(3-chloro-4-fluorophenyl)-4-oxooctahydroquinoline-1(2H)-carboxamide]", "values": [
      {"measurement": "clearance", "setting": "[6]", "value": 25.5, "unit": "mL/min/kg"},
      {"measurement": "encapsidated pgRNA", "setting": "[1]", "value": "reduced the amounts of encapsidated pgRNA"},
      {"measurement": "capsids", "setting": "[1]", "value": "induced the accumulation of capsids with faster electrophoresis mobility"},
      {"measurement": "IC50", "setting": "[7]", "value": "< 10", "unit": "µM"},
      {"measurement": "CYP (#/9 of isoforms, > 50% of inhibition at 10 μM)", "setting": "CYP enzymes", "value": 1}
    ]},
    {"compound": "Cc1cc(NC(=O)N2CCC(=O)[C@H]3CCCC[C@H]32)ccc1F", "note": "[Compound 70]", "values": [
      {"measurement": "anti-HBV activity (in words)", "setting": "HBV replication [5]", "value": "submicromolar"}
    ]},
    {"compound": "O=C1CCN(C(=O)Nc2ccc(F)c(C(F)F)c2)[C@@H]2CCCC[C@H]12", "note": "[Compound 71]", "values": [
      {"measurement": "anti-HBV activity (in words)", "setting": "HBV replication [5]", "value": "submicromolar"}
    ]},
    {"compound": "O=C1CCN(C(=O)Nc2cccc(Cl)c2)[C@@H]2CCCC[C@H]12", "note": "[Compound 74]", "values": [
      {"measurement": "anti-HBV activity (in words)", "setting": "HBV replication [5]", "value": "submicromolar"}
    ]},
    {"compound": "C[C@@H](NS(=O)(=O)c1ccc(F)c(C(=O)Nc2ccc(F)c(F)c2)c1)C1CC1", "note": "[ENAN-34017]", "values": [
      {"measurement": "encapsidated pgRNA", "setting": "[1]", "value": "reduced the amounts of encapsidated pgRNA"},
      {"measurement": "capsids", "setting": "[1]", "value": "induced the accumulation of capsids with faster electrophoresis mobility"}
    ]},
    {"compound": "C=C1[C@H](CO)[C@@H](O)C[C@@H]1n1cnc2c(=O)[nH]c(N)nc21.O", "note": "[Entecavir]", "values": [
      {"measurement": "encapsidated pgRNA", "setting": "[1]", "value": "accumulation of encapsidated pgRNA"},
      {"measurement": "capsids", "setting": "[1]", "value": "did not alter"},
      {"measurement": "intracellular core protein level", "setting": "[1]", "value": "did not alter"}
    ]}
  ]
}
